In one experiment the test system is pGL3-Control construct. Put plainly: Luciferase expression from control construct pGL3-Control in T47D cells. It counts as cell-based, human. To be noted: for IC50: Homo sapiens, T47D, read-out: IC50 on luciferase expression from pGL3-control. A digest of the protocol: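 T47D cells in DMEM/F12 with 10% FCS were transiently transfected with the constitutive pGL3-Control luciferase construct. Cells were treated with test compound and exposed to hypoxia (1% O2). Luciferase read-out as % inhibition = (1 − treated/induced light output) × 100. IC50 taken from concentration-response data, one experiment in triplicate.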

Experiment [1] has as its system NADH-ubiquinone oxidoreductase (complex I). Put plainly: Respiration of digitonin-permeabilized T47D cells, complex I substrates. It counts as cell-based, human. The note with it: malate and pyruvate.
The test system of experiment [2] is HIF-1. Put plainly: T47D cell-based reporter assay for HIF-1 activity. The arrangement: species or system human. A digest of the protocol:
(§1)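 PC-3 or T47D cells in DMEM/F12 with 10% FCS were transiently transfected with the HIF-1 reporter pHRE3-TK-luc. HIF-1 was induced by hypoxia (1% O2) or 10 μM 1,10-phenanthroline with test compound present. % inhibition = (1 − treated/induced luminescence) × 100. IC50 from concentration-response data, one experiment in triplicate. Potency given as fold change in IC50 relative to a reference analogue.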
A general note: In a reporter assay the amount or activity of a reporter protein is the signal.

For another experiment, the system named is VEGF. Put plainly: ELISA assay for secreted VEGF protein in T47D cells. It counts as cell-based, human. The note with it: 16 h; for effect on hypoxic induction of secreted VEGF protein: hypoxia (1% O2). In outline: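 T47D cells plated at 356,000/well and incubated overnight at 37°C. Test compound added in serum-free DMEM/F12. After 30 min in air, treatment continued 16 h under 1% O2/5% CO2/94% N2 or with 10 μM 1,10-phenanthroline. Secreted VEGF in conditioned medium measured by ELISA and normalised to total lysate protein (BCA assay).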

The test system of another experiment is HIF-1α protein. Put plainly: Western blot for nuclear HIF-1α protein in T47D cells. It counts as cell-based, human. To be noted: T47D nuclear extract; for effect on induction of HIF-1α protein by hypoxia: 4 h hypoxia (1% O2). A digest of the protocol:
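T47D cells plated at 10 × 10^6 per 100 mm dish for 16 h. Test compound given 30 min at 37°C, then 10 μM 1,10-phenanthroline or 1% O2 for 4 h. Nuclear extracts (60 μg protein) run on 8% SDS-PAGE and blotted to nitrocellulose. Probed with anti-HIF-1α monoclonal antibody (1:500, 1 h, RT), then HRP anti-mouse (1:30,000, 40 min), with chemiluminescent detection.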
For orientation: A western blot detects proteins with antibodies after separation by electrophoresis.

For another experiment, the system named is MDA-MB-231 cells. Put plainly: Cell proliferation/viability assay, MDA-MB-231. The note with it: normoxic or hypoxic conditions, data not shown. It counts as cell-based, human. In outline: (§2)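 Cells kept in DMEM/F12 with 10% FCS and antibiotics at 37°C. Plated at 30,000 cells/well and left overnight, then given test compound in serum-free medium. After 30 min, incubated 48 h under normoxia (5% CO2/95% air) or hypoxia (1% O2/5% CO2/94% N2). Viability read by neutral red or by sulforhodamine B (TCA fix, 0.4% dye, Tris extraction, A490 minus A690). Reported as % inhibition versus control.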

In another experiment the test system is PC-3 cells. Put plainly: Cell proliferation/viability assay, PC-3. The note with it: normoxic or hypoxic conditions, data not shown. It counts as cell-based, human. A digest of the protocol: as §2
The subject of experiment [3] is HIF-1. Put plainly: PC-3 cell-based reporter assay for HIF-1 activity. The arrangement: species or system human. A digest of the protocol: as §1

The structures appear in SMILES notation. Entries after “also recorded” stand apart in the source; their conditions may differ.

In the case of `CC(=O)C1=CC[C@H]2[C@]3(C)CC[C@H]4C(C)(C)CCC[C@]4(CO)[C@H]3C[C@H](O)[C@]2(C)[C@H]1C=O` [Compound 7, 22-Hydroxy-24-methyl-12α-hydroxy-24-oxoscalar-16-en-25-al], the “effect on luciferase expression from control construct pGL3-Control” value in the experiment on pGL3-Control construct (Figure 1B, 1D) was “suppressed luciferase expression”.
In the case of `C/C(=C\CCc1ccoc1)CC/C=C(\C)CCCC1=CC(=O)OC1` [Compound 6, furospongolide], the “effect on complex I-mediated mitochondrial respiration” value in experiment [1] was “selectively inhibits mitochondrial complex I-mediated respiration; also recorded: disrupting complex I”. For the same compound, the “selectivity towards HIF-1 inhibition relative to suppression of hypoxic T47D cell proliferation/viability” value in the experiment with HIF-1 [2] is listed as “more than 10 fold”. In addition, in the experiment with VEGF (30 μM, 1,10-phenanthroline (10 μM)), the “effect on increase in secreted VEGF protein level caused by 1,10-phenanthroline” value was “did not affect”. For the same compound, the “effect on hypoxic induction of secreted VEGF protein” value in the experiment with VEGF is given as “decreased hypoxic induction of secreted VEGF proteins in a concentration-dependent manner; also recorded: inhibits hypoxic induction of HIF-1 target VEGF protein”; with VEGF (listed as Furospongolide) it was “blocked the induction”. Further, the “effect on induction of HIF-1α protein by 1,10-phenanthroline” value in the experiment on HIF-1α protein (4 h 1,10-phenanthroline 10 μM) is reported as “only weakly inhibited”. Besides, the “effect on induction of HIF-1α protein by hypoxia” value was “blocked the induction of HIF-1α protein by hypoxia; also recorded: blocks the induction of nuclear HIF-1 α protein accumulation” in the experiment with HIF-1α protein and “inhibiting the hypoxic induction of HIF-1α protein” in the experiment on HIF-1α protein (listed as Furospongolide). For the same compound, the “effect on cell proliferation/viability” value in the experiment with MDA-MB-231 cells and with PC-3 cells was “Neither 6 nor the 6/6a mixture affected” each time.
Regarding `C=C(C)[C@H]1Cc2c(ccc3c2O[C@@H]2COc4cc(OC)c(OC)cc4[C@@H]2C3=O)O1` [rotenone, reference compound], in experiment [1], the “effect on complex I-mediated mitochondrial respiration” value is “inhibited”.
One may read the IC50 as the concentration needed to halve the response being measured. For the compound `CC(=O)C1=CC[C@H]2[C@]3(C)CC[C@H]4C(C)(C)CCC[C@]4(CO)[C@H]3CC(=O)[C@]2(C)[C@H]1C=O` [Compound 9, 22-hydroxy-24-methyl-12,24-dioxoscalar-16-en-25-al], the concentration for half-maximal inhibition (IC50) in the experiment on pGL3-Control construct is 2.6 µM.
Take `COC(=O)[C@]12CCCC(C)(C)[C@@H]1CC[C@@]1(C)[C@@H]3CC=C(C(C)=O)[C@H](C=O)[C@@]3(C)C(=O)C[C@@H]12` [Compound 8, 24-methyl-12,24,25-trioxoscalar-16-en-22-oate]: the “reduction in potency of HIF-1 inhibition in comparison to 7” value in the experiment with HIF-1 [2] is recorded as 5 to 7 fold; in the experiment with HIF-1 [3], 11 to 15 fold. Moreover, the half-maximal inhibitory concentration (IC50) in the experiment on pGL3-Control construct amounted to 23 µM.
